# Assay results reported in PMC5421360 (Peptides, 2017).
# Marks after values point to notes of the source that are not given here. Non-standard residues stand in square brackets, D forms with d. Residues, ends and D or L forms follow the SMILES beside them.
# What was measured:
# [1] = tested on: reactive oxygen species in NCI-H838 cells; test: Reactive oxygen species in H2DCF labeled NCI-H838 cells; format: cell-based, human
# Outline: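 NCI-H838 cells were plated at 30,000/well and cultured overnight. They were loaded with 10 µM H2DCF for 1 h and washed 3 times in serum-free SIT medium. Test compound (5 mM or 10 µM) was added 30 min before 10 µM H2O2. Fluorescence (ex 485, […]) was read 0.5 h after stimulus and expressed as relative fluorescence, mean ± S.D. of 8 determinations.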
# NSCLC patients [2] = conditions: plus paclitaxel-carboplatin; cited from earlier work
# [3] = tested on: cytosolic Ca2+ in SC-A1 cells; conditions: cited from earlier work
# ETAR [4] = target: T1, ETAR (Homo sapiens, UniProt P25101); test: 125I-ET-1 radioreceptor binding to NCI-H838 cells
# T1 sequence (P25101 21-427): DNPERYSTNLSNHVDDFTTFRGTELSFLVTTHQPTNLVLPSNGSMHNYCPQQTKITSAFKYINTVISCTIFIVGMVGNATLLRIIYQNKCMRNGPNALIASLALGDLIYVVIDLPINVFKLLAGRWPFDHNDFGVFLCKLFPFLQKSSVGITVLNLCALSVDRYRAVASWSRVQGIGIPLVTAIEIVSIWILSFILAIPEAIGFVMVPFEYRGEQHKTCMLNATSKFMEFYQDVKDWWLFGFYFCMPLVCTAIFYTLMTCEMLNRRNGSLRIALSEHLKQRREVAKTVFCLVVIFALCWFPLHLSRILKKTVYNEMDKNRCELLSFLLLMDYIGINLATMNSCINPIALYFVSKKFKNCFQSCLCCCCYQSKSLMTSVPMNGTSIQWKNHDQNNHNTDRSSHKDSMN
# ETAR [5] = target: T1, ETAR; test: 125I-ET-1 radioreceptor binding to NCI-H1975 cells
# [6] = tested on: cytosolic Ca2+ in NCI-H1975 cells; test: Cytosolic Ca2+ in Fura-2AM loaded NCI-H1975 cells; format: cell-based, human; conditions: for antagonism of the Ca2+ increase caused by 10 nM ET-1: 1000 nM antagonist; for effect on basal cytosolic Ca2+: 1000 nM antagonist alone
# Outline: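 NCI-H1975 cells were detached with trypsin-EDTA and loaded with Fura-2AM in SIT medium (2.5 × 10^6 cells/ml) at 37°C for 30 min. Cells were spun at 1000 × g for 5 min, resuspended at 2.5 × 10^6/ml and placed in a stirred quartz cuvette at 37°C.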
# EGFR [7] = test: Western blot of EGFR tyrosine phosphorylation in NCI-H838 cells; format: cell-based, human; conditions: for effect on increase in EGFR phosphorylation caused by 100 nM ET-1: 10 μM inhibitor, 2 min ET-1; for effect on basal P-EGFR, EGFR: inhibitor alone; for effect on basal P-EGFR, EGFR / effect on EGFR transactivation caused by ET-1: data not shown; for effect on EGFR transactivation caused by ET-1: NSCLC cells, concentration not given
# HER2 [8] = test: Western blot of HER2 tyrosine phosphorylation in NCI-H838 cells; format: cell-based, human; conditions: for effect on increase in HER2 phosphorylation caused by 100 nM ET-1: 10 μM inhibitor, 2 min ET-1; for effect on basal P-HER2 or HER2: inhibitor alone; for effect on basal P-HER2 or HER2 / effect on HER2 transactivation caused by ET-1: data not shown; for effect on HER2 transactivation caused by ET-1: NSCLC cells, concentration not given
# NCI-H838 cells [9] = test: Clonogenic assay, NCI-H838 cells; format: cell-based, human; conditions: gefitinib 1 ug/ml; for reduction of colony number: absence of exogenous ET-1, BQ123 1 μM; for Colony number: in the presence of ET-1 10 nM, BQ123/BQ788 1000 nM, 2 weeks
# NCI-H838 cells [10] = test: MTT proliferation assay, NCI-H838 cells; format: cell-based; conditions: Homo sapiens, NCI-H838, 48 h, read-out: IC50, proliferation
# A549 cells = test: MTT proliferation assay, A549 cells; format: cell-based; conditions: Homo sapiens, A549, 48 h, read-out: IC50, proliferation
# NSCLC patients [11] = conditions: zibotentan or zibotentan plus pemetrexed; cited from earlier work
# EGFR [12] = test: Western blot of EGFR tyrosine phosphorylation in NCI-H1975 cells; format: cell-based, human; conditions: 5 mM
# Outline: (§1)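 Lysates (Tris pH 7.5, vanadate) were either immunoprecipitated with anti-phosphotyrosine antibody (400 µg protein) or loaded directly (20 µg) and probed with anti-PY1068-EGFR or anti-[…]-HER2. ECL bands were quantified by densitometry as mean % tyrosine phosphorylation.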
# HER2 [13] = test: Western blot of HER2 tyrosine phosphorylation in NCI-H1975 cells; format: cell-based, human; conditions: 5 mM
# Outline: as §1
# NCI-H727 cells = test: MTT proliferation assay, NCI-H727 cells; format: cell-based; conditions: Homo sapiens, NCI-H727, 48 h, read-out: IC50, proliferation
# [14] = addition alone (ET-1 100 nM, H2O2 10 μM, Tiron 5 mM, ZD4054 10 μM), 0.5 hr, None = 100
# [15] = with H2O2 10 μM, Tiron or ZD4054 added 0.5 h before, read 0.5 hr after H2O2
smiles,measurement,setting,value
OO [H2O2],% Fluorescence intensity,[1]; [14],401 ± 37 ^aa %
CCCCN(CCCC)C(=O)CN1C[C@H](c2ccc3c(c2)OCO3)[C@@H](C(=O)O)[C@@H]1c1ccc(OC)cc1 [atrasentan],tolerability,NSCLC patients [2],well tolerated
COc1ccc2c(c1)CC[C@@H]1[C@@H]2CC[C@]2(C)[C@@H](NCCCCCCN3C(=O)C=CC3=O)CC[C@@H]12 [U73122],effect on the Ca2+ increase caused by ET-1,[3],reversed
CC(C)C[C@@H]1NC(=O)[C@@H](C(C)C)NC(=O)[C@@H]2CCCN2C(=O)[C@@H](CC(=O)O)NC(=O)[C@@H](Cc2c[nH]c3ccccc23)NC1=O [BQ123] (cyclo(L[dW][dD]P[dV]); ring closure inferred),IC50,ETAR [4],1 ± 0.2 nM
same,IC50,ETAR [5],1.5 ± 0.03 nM
same,antagonism of the Ca2+ increase caused by 10 nM ET-1,[6],blocked
same,effect on basal cytosolic Ca2+,[6],did not alter
same,effect on EGFR tyrosine phosphorylation caused by 100 nM ET-1,EGFR [7]; 0.1 μM antagonist,little effect
same,effect on EGFR tyrosine phosphorylation caused by 100 nM ET-1,EGFR [7]; 1 μM or 10 μM antagonist,significantly reduced
same,effect on HER2 tyrosine phosphorylation caused by 100 nM ET-1,HER2 [8]; 0.1 μM antagonist,little effect
same,effect on HER2 tyrosine phosphorylation caused by 100 nM ET-1,HER2 [8]; 1 μM or 10 μM antagonist,significantly reduced
same,reduction of colony number,NCI-H838 cells [9],22%
same,Colony number,NCI-H838 cells [9],37 ± 2 ^a
same,effect on the Ca2+ increase caused by ET-1,[3],reversed
COC(=O)C1=C(C)NC(C)=C(C(=O)OC)C1c1ccccc1[N+](=O)[O-] [nifedipine],effect on the Ca2+ increase caused by ET-1,[3],reversed
CC(C)(C)n1nc(-c2ccc(Cl)cc2)c2c(N)ncnc21 [PP2],effect on increase in EGFR phosphorylation caused by 100 nM ET-1,EGFR [7],inhibited significantly
same,"effect on basal P-EGFR, EGFR",EGFR [7],no effect
same,effect on increase in HER2 phosphorylation caused by 100 nM ET-1,HER2 [8],inhibited significantly
same,effect on basal P-HER2 or HER2,HER2 [8],no effect
CC(=O)N[C@@H](CS)C(=O)O [Nacetylcysteine],effect on EGFR transactivation caused by ET-1,EGFR [7],inhibited
same,effect on HER2 transactivation caused by ET-1,HER2 [8],inhibited
"COc1nc(C)cnc1NS(=O)(=O)c1cccnc1-c1ccc(-c2nnco2)cc1 [ZD4054, zibotentan]",effect on EGFR transactivation caused by ET-1,EGFR [7],inhibited
same,effect on HER2 transactivation caused by ET-1,HER2 [8],inhibited
same,% Fluorescence intensity,[1]; [14],"105 ± 6 ^aa^, ^bb %"
same,% Fluorescence intensity,[1]; [15],351 ± 22 ^aa %
same,IC50,NCI-H838 cells [10],50 µg/mL
same,IC50,A549 cells,45 µg/mL
same,overall survival,NSCLC patients [11],no differences
O=S(=O)(O)c1cc(O)c(O)c(S(=O)(=O)O)c1 [Tiron],"effect on basal P-EGFR, EGFR",EGFR [7],no effect
same,effect on basal P-HER2 or HER2,HER2 [8],no effect
same,effect on increase in EGFR tyrosine phosphorylation caused by ET-1,EGFR [12],inhibited significantly
same,effect on increase in HER2 tyrosine phosphorylation caused by ET-1,HER2 [13],inhibited significantly
same,% Fluorescence intensity,[1]; [14],"99 ± 7 ^aa^, ^bb %"
same,% Fluorescence intensity,[1]; [15],171 ± 12 ^bb %
CNC(=O)[C@H](Cc1c[nH]c2ccccc12)NC(=O)[C@@H](CC(=O)NO)CC(C)C [GM6001],effect on increase in EGFR phosphorylation caused by 100 nM ET-1,EGFR [7],inhibited significantly
same,"effect on basal P-EGFR, EGFR",EGFR [7],no effect
same,effect on increase in HER2 phosphorylation caused by 100 nM ET-1,HER2 [8],inhibited significantly
same,effect on basal P-HER2 or HER2,HER2 [8],no effect
"COc1cc2ncnc(Nc3ccc(F)c(Cl)c3)c2cc1OCCCN1CCOCC1 [Gefitinib, gefitinib]",effect on HER2 transactivation caused by 100 nM ET-1,HER2 [8]; 10 μg/ml,significantly reduced
same,reduction of colony number,NCI-H838 cells [9],50%
same,Colony number,NCI-H838 cells [9],32 ± 3 ^aa
CCCC[C@@H](NC(=O)[C@@H](Cc1cn(C(=O)OC)c2ccccc12)NC(=O)[C@H](CC(C)(C)C)NC(=O)N1[C@H](C)CCC[C@@H]1C)C(=O)O [BQ788],IC50,ETAR [4],20 ± 2 nM
same,IC50,ETAR [5],25 ± 3 nM
same,antagonism of the Ca2+ increase caused by 10 nM ET-1,[6],did not antagonize
same,effect on basal cytosolic Ca2+,[6],had no effect
same,effect on EGFR transactivation caused by ET-1,EGFR [7],little effect
same,effect on HER2 transactivation caused by ET-1,HER2 [8],little effect
same,Colony number,NCI-H838 cells [9],46 ± 4
"CS(=O)(=O)CCNCc1ccc(-c2ccc3ncnc(Nc4ccc(OCc5cccc(F)c5)c(Cl)c4)c3c2)o1 [Lapatinib, lapatinib]",IC50,ETAR [4],> 10000 nM
same,IC50,ETAR [5],> 10000 nM
same,effect on EGFR transactivation caused by ET-1,EGFR [7],inhibited
same,effect on HER2 transactivation caused by ET-1,HER2 [8],inhibited
same,IC50,NCI-H727 cells,0.5 µg/mL
same,IC50,NCI-H838 cells [10],1 µg/mL
same,IC50,A549 cells,2 µg/mL
